Assay results published in ChEMBL document CHEMBL1154740, “Efficient microwave combinatorial synthesis of novel indolic arylpiperazine derivatives as serotoninergic ligands” (Eur J Med Chem, 2010).

Key:
[1] = target: 5-hydroxytryptamine receptor 2A (Rattus norvegicus, UniProt P14842); assay: Displacement of [3H]ketanserin from 5HT2A in Sprague-Dawley rat brain cortex by liquid scintillation counting
Outline: (§1)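 Frontal cortex of male Sprague–Dawley rats (180–220 g), in 50 mM Tris-HCl, 0.5 mM EDTA, 10 mM MgCl2, pH 7.4, plus 0.1% ascorbate and pargyline. Triplicate 2.0 mL assays: 5-HT2A with 5 mg tissue and 0.4 nM [3H]ketanserin; 5-HT2C with 10 mg tissue and 1 nM [3H]mesulergine. 15 min at 37 °C, PEI-soaked filters. IC50 from six concentrations converted to Ki (Cheng–Prusoff).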

[2] = target: T1, 5-hydroxytryptamine receptor 1A (Rattus norvegicus, UniProt P19327); assay: Displacement of [3H]8OH-DPAT from 5HT1A in Sprague-Dawley rat brain cortex by liquid scintillation counting
T1 sequence (P19327 whole entry): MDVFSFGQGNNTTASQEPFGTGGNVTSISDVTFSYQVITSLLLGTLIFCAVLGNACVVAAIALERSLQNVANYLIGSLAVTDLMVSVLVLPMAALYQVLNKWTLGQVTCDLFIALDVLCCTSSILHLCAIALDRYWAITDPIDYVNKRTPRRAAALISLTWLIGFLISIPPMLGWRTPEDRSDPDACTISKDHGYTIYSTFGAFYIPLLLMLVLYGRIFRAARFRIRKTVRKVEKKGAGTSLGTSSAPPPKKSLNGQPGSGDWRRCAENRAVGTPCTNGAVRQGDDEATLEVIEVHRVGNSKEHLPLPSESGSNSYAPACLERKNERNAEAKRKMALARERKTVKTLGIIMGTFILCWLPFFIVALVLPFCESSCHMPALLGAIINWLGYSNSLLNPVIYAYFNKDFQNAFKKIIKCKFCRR
Outline: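 Male Sprague–Dawley rat (180–220 g) cerebral cortex membranes, washed and preincubated 10 min at 37 °C, in Tris–HCl pH 7.7 with pargyline, 4 mM CaCl2, 0.1% ascorbate. [3H]-8-OH-DPAT at 0.1 nM final, 30 min at 37 °C, GF/B filtration. Nonspecific binding defined with 5-HT. Six concentrations in triplicate; IC50 converted to Ki by Cheng–Prusoff using Scatchard KD.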

[3] = target: T2, 5-hydroxytryptamine receptor 2C (Rattus norvegicus, UniProt P08909); assay: Displacement of [3H]mesulergine from 5HT2C in Sprague-Dawley rat brain cortex by liquid scintillation counting; outline: as §1
T2 sequence (P08909 whole entry): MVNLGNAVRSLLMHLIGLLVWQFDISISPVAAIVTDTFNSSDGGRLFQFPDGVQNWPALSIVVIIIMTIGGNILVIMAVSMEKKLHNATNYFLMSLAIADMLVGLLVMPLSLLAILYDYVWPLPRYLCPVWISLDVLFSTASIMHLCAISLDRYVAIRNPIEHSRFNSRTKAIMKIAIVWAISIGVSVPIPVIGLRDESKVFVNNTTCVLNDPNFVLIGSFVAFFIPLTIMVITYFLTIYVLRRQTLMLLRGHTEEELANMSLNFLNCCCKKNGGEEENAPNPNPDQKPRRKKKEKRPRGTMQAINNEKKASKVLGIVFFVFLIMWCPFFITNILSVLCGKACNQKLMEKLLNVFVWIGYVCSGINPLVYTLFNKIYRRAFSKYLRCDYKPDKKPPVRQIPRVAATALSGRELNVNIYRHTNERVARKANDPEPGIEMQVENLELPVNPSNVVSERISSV

[4] = target: T3, Adrenergic receptor alpha-1 (Rattus norvegicus, UniProt P15823+P23944+P43140); assay: Displacement of [3H]prozosine from alpha1 adrenergic receptor in rat brain cortex by liquid scintillation counting; format: tissue-based
T3 sequence (P15823 whole entry): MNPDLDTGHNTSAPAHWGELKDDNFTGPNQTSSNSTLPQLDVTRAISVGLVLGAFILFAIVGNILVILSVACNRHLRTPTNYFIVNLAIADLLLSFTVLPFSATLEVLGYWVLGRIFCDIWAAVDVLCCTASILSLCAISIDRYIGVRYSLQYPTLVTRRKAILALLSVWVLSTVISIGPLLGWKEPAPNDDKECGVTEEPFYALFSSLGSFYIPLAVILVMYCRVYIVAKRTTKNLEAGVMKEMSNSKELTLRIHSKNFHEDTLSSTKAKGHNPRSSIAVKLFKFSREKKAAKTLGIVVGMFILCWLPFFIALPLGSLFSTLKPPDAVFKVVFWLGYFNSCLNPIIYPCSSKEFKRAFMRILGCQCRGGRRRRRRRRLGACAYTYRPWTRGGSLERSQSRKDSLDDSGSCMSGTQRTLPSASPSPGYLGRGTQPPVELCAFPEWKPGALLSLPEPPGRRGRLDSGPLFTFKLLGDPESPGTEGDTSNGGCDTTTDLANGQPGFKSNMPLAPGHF
T3 sequence (P23944 whole entry): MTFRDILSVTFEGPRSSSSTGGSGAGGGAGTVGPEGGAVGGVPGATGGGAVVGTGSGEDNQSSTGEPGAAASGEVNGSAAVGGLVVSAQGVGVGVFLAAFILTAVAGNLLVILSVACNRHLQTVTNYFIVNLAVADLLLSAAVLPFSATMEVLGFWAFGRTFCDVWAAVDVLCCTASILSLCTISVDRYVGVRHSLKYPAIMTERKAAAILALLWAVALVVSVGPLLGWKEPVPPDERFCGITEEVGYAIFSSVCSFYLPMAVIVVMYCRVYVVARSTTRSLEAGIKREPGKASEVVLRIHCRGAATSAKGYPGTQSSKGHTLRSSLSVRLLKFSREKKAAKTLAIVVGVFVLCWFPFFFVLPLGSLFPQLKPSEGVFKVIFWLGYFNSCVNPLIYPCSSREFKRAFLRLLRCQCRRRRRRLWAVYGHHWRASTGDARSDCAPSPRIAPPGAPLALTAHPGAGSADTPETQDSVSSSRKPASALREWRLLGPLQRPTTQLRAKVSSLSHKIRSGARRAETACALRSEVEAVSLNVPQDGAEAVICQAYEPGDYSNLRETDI
T3 sequence (P43140 whole entry): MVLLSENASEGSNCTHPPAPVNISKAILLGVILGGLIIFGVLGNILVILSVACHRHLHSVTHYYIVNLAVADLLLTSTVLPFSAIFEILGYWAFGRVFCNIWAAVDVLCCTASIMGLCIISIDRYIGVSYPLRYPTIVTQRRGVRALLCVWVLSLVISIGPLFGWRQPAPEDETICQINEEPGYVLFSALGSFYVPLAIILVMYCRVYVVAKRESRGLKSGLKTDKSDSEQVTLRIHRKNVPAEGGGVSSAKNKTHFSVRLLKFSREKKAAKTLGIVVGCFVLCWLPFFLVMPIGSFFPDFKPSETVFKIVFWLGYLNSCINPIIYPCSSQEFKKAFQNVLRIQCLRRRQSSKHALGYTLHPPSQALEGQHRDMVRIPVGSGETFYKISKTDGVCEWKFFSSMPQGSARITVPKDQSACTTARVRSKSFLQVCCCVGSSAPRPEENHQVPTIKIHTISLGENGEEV
Outline: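 Brain cortex membranes (10 mg fresh tissue) in 50 mM Tris–HCl pH 7.4 at 25 °C. [3H]prazosin at 0.4 nM final, incubated 30 min at 25 °C, GF/B filtration. Nonspecific binding with […]. Ki from IC50 via Cheng–Prusoff.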

D(2) dopamine receptor = D(2) dopamine receptor (Rattus norvegicus, UniProt P61169); assay: Displacement of [3H]spiperone from dopamine D2 in rat striatum by liquid scintillation counting
D(2) dopamine receptor, sequence (P61169 whole entry): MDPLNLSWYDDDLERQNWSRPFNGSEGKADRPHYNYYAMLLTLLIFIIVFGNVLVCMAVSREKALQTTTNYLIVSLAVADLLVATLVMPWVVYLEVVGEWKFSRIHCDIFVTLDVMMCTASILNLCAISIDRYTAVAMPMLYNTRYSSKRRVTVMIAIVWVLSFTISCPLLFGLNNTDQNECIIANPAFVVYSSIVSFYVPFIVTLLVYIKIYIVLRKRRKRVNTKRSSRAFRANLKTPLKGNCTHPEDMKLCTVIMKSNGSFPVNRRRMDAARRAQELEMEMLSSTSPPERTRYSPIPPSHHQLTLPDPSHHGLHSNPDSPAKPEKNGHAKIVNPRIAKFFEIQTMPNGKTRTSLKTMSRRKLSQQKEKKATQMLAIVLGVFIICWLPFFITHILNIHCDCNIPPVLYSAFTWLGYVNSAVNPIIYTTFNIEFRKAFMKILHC
Outline: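 Striatal membranes (3 mg fresh tissue) in Tris–HCl with NaCl, KCl, CaCl2, MgCl2, ascorbic acid and pargyline, pH 7.1 at 37 °C. Incubated with [3H]spiperone at 0.4 nM final for 15 min at 37 °C, then filtered on GF/B. Nonspecific binding defined with (+)-butaclamol. IC50 converted to Ki by Cheng–Prusoff.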

[5] = target: T4, Adrenergic receptor alpha-2 (Rattus norvegicus, UniProt P22086+P19328+P22909); assay: Displacement of [3H]yohimbine from alpha2 adrenergic receptor in rat brain cortex by liquid scintillation counting; format: tissue-based
T4 sequence (P22086 whole entry): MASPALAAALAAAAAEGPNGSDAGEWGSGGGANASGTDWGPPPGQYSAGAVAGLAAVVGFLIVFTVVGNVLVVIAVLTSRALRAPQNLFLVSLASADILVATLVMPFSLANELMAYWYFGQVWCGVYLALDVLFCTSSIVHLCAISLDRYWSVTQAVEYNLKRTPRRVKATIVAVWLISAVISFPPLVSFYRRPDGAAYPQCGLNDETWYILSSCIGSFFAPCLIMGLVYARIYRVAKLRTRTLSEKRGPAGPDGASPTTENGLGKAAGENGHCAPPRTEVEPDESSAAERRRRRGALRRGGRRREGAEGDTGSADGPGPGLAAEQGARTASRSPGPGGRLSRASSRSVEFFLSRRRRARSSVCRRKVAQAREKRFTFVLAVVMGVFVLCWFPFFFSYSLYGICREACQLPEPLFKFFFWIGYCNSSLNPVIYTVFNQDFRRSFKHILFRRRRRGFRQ
T4 sequence (P19328 whole entry): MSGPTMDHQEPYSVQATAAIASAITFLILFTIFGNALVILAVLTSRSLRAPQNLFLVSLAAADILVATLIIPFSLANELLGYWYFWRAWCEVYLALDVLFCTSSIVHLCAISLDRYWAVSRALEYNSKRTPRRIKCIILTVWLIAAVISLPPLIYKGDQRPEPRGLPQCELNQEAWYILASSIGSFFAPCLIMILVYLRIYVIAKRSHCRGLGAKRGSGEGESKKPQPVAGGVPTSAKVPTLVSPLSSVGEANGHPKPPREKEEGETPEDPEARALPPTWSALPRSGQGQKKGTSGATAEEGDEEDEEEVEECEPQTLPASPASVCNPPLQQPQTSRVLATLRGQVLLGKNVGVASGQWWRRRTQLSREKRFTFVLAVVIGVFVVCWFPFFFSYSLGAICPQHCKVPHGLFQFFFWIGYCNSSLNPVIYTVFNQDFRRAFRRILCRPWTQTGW
T4 sequence (P22909 whole entry): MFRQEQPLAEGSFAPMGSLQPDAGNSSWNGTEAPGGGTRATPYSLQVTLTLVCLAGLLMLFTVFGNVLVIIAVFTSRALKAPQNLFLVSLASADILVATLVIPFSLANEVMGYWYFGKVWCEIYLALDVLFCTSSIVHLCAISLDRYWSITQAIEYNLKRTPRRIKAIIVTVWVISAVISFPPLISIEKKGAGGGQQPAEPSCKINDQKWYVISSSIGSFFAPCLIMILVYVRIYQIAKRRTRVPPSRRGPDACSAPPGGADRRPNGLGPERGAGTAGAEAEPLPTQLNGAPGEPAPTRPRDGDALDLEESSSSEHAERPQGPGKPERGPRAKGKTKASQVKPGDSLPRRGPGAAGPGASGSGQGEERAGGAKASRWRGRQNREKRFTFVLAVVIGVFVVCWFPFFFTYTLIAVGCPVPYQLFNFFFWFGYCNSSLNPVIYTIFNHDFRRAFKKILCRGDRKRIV
Outline: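 Cortical membranes prepared in 5 mM Tris–HCl/5 mM EDTA pH 7.3, washed three times; 10 mg fresh tissue per tube. [3H]yohimbine at 1 nM final, 30 min at 25 °C, GF/B filtration, washed with Tris–HCl/EDTA pH 7.5. Nonspecific binding defined with […]. IC50 converted to Ki by Cheng–Prusoff.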

D(1A) dopamine receptor = D(1A) dopamine receptor (Rattus norvegicus, UniProt P18901); assay: Displacement of [3H]SCH23390 from dopamine D1 in rat striatum by liquid scintillation counting
D(1A) dopamine receptor, sequence (P18901 whole entry): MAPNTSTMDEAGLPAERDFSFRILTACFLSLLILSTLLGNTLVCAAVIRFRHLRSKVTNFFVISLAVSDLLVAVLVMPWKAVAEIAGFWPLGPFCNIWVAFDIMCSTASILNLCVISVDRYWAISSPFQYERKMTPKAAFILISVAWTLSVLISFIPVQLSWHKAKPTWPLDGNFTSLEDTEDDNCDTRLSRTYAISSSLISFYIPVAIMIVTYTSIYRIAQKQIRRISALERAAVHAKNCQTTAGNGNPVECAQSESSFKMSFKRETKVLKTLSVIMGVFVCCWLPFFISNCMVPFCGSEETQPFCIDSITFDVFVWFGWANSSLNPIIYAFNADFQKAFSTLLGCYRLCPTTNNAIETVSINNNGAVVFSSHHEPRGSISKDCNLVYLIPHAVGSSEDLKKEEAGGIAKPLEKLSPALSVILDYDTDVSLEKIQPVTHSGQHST
Outline: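 Rat corpora striata membranes in 50 mM Tris–HCl with 120 mM NaCl, 5 mM KCl, 2 mM CaCl2, 1 mM MgCl2, 0.1% ascorbic acid, pargyline, pH 7.1 at 37 °C; 3 mg fresh tissue per tube. [3H]SCH-23390 at 0.4 nM final, 15 min at 37 °C, GF/B filtration. Nonspecific binding defined with piflutixol. Ki from IC50 via Cheng–Prusoff.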

5-hydroxytryptamine receptor 2A, sequence (P14842 whole entry): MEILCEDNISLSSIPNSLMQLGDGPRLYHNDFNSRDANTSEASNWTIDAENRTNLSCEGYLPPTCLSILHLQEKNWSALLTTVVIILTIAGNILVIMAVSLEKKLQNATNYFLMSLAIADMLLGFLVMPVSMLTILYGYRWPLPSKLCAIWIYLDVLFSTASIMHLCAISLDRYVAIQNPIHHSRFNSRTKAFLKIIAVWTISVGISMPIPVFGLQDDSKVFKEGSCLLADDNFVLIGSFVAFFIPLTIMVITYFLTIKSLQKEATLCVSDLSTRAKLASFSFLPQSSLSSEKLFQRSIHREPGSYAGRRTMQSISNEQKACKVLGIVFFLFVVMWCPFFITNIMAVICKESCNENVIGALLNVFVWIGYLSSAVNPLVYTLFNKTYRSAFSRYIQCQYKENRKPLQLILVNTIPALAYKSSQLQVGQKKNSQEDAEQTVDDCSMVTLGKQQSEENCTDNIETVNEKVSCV

Ki ([1]; read-out: Ki) [nM] | Ki ([3]; read-out: Ki) [nM] | Ki ([2]; read-out: Ki) [nM] | Structure (SMILES) | other results
10000 | 247 |  | CCOC(=O)c1cc2cc(OCCCN3CCN(c4ccc([N+](=O)[O-])cc4)CC3)ccc2[nH]1 | Ki [2]: Not Active
10000 | 50.4 | 10000 | CCOC(=O)c1cc2cc(OCCCN3CCN(c4ccc(OC)cc4)CC3)ccc2[nH]1 | Ki [4]: 514 nM; Ki (D(2) dopamine receptor): Not Active; Ki [5]: 6480 nM; Ki (D(1A) dopamine receptor): Not Active
3610 |  | 35.8 | CCOC(=O)c1cc2cc(OCCCN3CCN(c4cccc(C(F)(F)F)c4)CC3)ccc2[nH]1 | Ki [3]: Not Active
 | 1.28 | 39 | CCOC(=O)c1cc2cc(OCCCN3CCN(c4cccc(Cl)c4)CC3)ccc2[nH]1 | Ki [4]: 32.9 nM; Ki (D(2) dopamine receptor): Not Active; Ki [5]: 1350 nM; Ki (D(1A) dopamine receptor; read-out: Ki): 1070 nM
 |  |  | CCOC(=O)c1cc2cc(OCCCN3CCN(c4ccccc4C)CC3)ccc2[nH]1 | Ki [1]: Not Active; Ki [3]: Not Active
344 | 104 |  | CCOC(=O)c1cc2cc(OCCCN3CCN(c4ccccn4)CC3)ccc2[nH]1 | Ki [2]: Not Active
 |  |  | CCOC(=O)c1cc2cc(OCCCN3CCN(c4ccccc4C#N)CC3)ccc2[nH]1 | Ki [1]: Not Active; Ki [3]: Not Active
 | 45.1 | 14 | CCOC(=O)c1cc2cc(OCCCN3CCN(c4ccc(Cl)cc4)CC3)ccc2[nH]1 | 
 | 10000 | 10000 | CCOC(=O)c1cc2cc(OCCCN3CCN(c4ccc(Cl)c(Cl)c4)CC3)ccc2[nH]1 | Ki [1]: Not Active
26.1 | 43.6 | 10000 | CCOC(=O)c1cc2cc(OCCCN3CCN(Cc4ccc5c(c4)OCO5)CC3)ccc2[nH]1 | Ki [4]: 338 nM; Ki (D(2) dopamine receptor): Not Active; Ki [5]: 231 nM; Ki (D(1A) dopamine receptor; read-out: Ki): 10000 nM
452 | 309 |  | CCOC(=O)c1cc2cc(OCCCN3CCN(C(=O)c4ccco4)CC3)ccc2[nH]1 | Ki [2]: Not Active
537 | 39.7 | 10000 | CCOC(=O)c1cc2cc(OCCCN3CCN(c4ccccc4Cl)CC3)ccc2[nH]1 | 
